One assay deals with HeLa. Nature of the assay: Cytotoxicity against human HeLa cells at 2 mg/mL to 10 ng/mL by MTT assay. The assay is classed as functional, cell-based. In a few lines:
(§1)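 Antiproliferative MTT assay on the human leukemia line HL-60, the human carcinoma line HELA and the KB line. Compounds were tested over 2 mg/mL to 10 ng/mL, in triplicate.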
For orientation: Formazan colour is commonly taken as a measure of viable cells.

The next assay relates to HL-60. The experiment in a line: Cytotoxicity against human HL60 cells at 2 mg/mL to 10 ng/mL by MTT assay. In kind it is functional, cell-based. In a few lines: as §1

Structures are written as SMILES. Calls of active or inactive are those of the source. The rule behind the calls is not given here.

Take `COc1cc([C@@H]2c3c(cc(OC)c(OC)c3OC)[C@H](OC(C)=O)[C@@H]3COC[C@@H]23)cc(OC)c1OC`: the outcome with HeLa and in the assay with HL-60 was inactive.
On to `COc1cc([C@H]2c3c(cc(OC)c(OC)c3OC)C(=O)[C@@H]3COC[C@@H]23)cc(OC)c1OC`, for which the outcome with HeLa and in the assay with HL-60 was inactive.
For the compound `COc1ccc([C@@H]2c3c(cc(OC)c(OC)c3OC)C[C@@H]3COC[C@H]32)cc1OC`, the outcome in the assay with HeLa and with HL-60 was inactive.
In the case of `COc1cc([C@@H]2c3c(cc(OC)c(OC)c3OC)C[C@@H]3COC[C@H]32)cc(OC)c1OC`, the outcome in the assay on HeLa and with HL-60 was inactive.

For the origin of these results see ChEMBL document CHEMBL1156389, “Aglacins A-D, first representatives of a new class of aryltetralin cyclic ether lignans from Aglaia cordata” (J Nat Prod, 2001).
